Assay results published in ChEMBL document CHEMBL1135838, “alpha(1)-Adrenoceptor agonists: the identification of novel alpha(1A )subtype selective 2'-heteroaryl-2-(phenoxymethyl)imidazolines” (Bioorg Med Chem Lett, 2002).

Experiments:
[1] = target: T1, Alpha-1B adrenergic receptor (Homo sapiens, UniProt P35368); test: Activation of recombinant human adrenergic, alpha-1B receptor expressed in rat-1 fibroblasts determined via calcium mobilization through Gq coupled PLC pathway; format: functional
T1 sequence (P35368 whole entry): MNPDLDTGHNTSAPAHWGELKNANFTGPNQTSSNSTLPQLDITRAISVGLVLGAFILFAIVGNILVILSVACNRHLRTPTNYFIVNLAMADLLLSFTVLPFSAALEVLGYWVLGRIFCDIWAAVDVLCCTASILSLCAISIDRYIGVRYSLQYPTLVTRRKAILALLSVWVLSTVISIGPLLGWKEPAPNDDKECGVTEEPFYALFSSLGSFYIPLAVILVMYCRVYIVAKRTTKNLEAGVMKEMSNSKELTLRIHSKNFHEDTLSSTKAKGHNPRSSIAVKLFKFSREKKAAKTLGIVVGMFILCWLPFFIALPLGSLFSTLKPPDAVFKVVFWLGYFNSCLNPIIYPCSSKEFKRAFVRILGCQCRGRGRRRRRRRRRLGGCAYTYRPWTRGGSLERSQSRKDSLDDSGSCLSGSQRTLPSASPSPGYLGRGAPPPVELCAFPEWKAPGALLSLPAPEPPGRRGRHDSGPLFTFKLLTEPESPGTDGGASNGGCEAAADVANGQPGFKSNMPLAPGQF
Method in brief: (§1)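 Rat-1 fibroblasts stably expressing cloned human α1A (clone #137-12), α1B (clone #37-11) or α1D (clone #16-7) adrenoceptor were loaded with the Calcium Green calcium-sensitive dye. Gq/PLC-coupled calcium mobilization was read on a FLIPR. Eleven-point concentration–response curves, with a top concentration typically 5 μM, were normalized to the 40 μM phenylephrine response to give pEC50 and % efficacy. Values are the mean of ≥2 experiments.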

[2] = target: T2, Alpha-1A adrenergic receptor (Homo sapiens, UniProt P35348); test: Activation of recombinant human adrenergic,alpha-1A receptor expressed in rat-1 fibroblasts determined via calcium mobilization through Gq coupled PLC pathway; format: functional; method in brief: as §1
T2 sequence (P35348 whole entry): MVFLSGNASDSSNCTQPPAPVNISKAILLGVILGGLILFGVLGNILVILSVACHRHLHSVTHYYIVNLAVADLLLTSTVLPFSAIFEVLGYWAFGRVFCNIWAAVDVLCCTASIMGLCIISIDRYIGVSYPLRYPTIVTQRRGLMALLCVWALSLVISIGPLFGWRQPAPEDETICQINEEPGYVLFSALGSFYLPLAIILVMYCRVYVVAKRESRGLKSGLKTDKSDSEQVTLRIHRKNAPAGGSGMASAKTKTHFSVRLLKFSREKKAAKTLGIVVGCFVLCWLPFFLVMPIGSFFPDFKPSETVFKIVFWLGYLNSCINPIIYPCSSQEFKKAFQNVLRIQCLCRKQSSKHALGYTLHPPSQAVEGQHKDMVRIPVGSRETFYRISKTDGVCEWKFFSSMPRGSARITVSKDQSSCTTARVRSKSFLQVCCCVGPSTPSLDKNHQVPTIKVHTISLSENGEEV

[3] = target: T3, Alpha-1D adrenergic receptor (Homo sapiens) (UniProt P25100); test: Ability to activate human alpha-1D receptor expressed in rat-1 fibroblasts as calcium mobilization through Gq coupled PLC pathway relative to phenylephrine response; format: functional; method in brief: as §1
T3 sequence (whole entry): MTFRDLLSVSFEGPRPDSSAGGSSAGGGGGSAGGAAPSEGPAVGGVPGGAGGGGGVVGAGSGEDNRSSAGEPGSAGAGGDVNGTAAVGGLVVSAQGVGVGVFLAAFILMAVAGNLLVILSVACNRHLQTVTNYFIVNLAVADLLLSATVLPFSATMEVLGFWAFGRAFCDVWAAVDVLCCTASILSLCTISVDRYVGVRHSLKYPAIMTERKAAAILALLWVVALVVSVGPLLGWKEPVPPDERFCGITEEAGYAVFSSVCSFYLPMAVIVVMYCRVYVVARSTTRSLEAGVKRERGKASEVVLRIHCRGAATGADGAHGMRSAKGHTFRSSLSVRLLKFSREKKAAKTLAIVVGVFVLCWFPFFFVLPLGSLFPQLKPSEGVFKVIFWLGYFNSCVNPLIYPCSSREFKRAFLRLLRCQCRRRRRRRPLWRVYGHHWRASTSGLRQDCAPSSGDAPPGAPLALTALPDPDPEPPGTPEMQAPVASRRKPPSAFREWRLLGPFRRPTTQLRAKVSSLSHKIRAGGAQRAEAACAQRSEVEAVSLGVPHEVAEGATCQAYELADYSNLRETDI

[4] = target: T4, Alpha-1A adrenergic receptor (Homo sapiens) (UniProt P35348); test: Ability to activate cloned human alpha-1A receptor expressed in rat-1 fibroblasts via calcium mobilization through Gq coupled PLC pathway expressed as percent of phenylephrine (40 uM) response; format: functional; method in brief: as §1
T4 sequence (whole entry): T2 sequence (P35348 whole entry)

[5] = target: T5, Alpha-1D adrenergic receptor (Homo sapiens, UniProt P25100); test: Activation of recombinant human adrenergic, alpha-1D receptor expressed in rat-1 fibroblasts assayed via calcium mobilization through Gq coupled PLC pathway; format: functional; method in brief: as §1
T5 sequence (P25100 whole entry): T3 sequence (whole entry)

[6] = target: T2, Alpha-1A adrenergic receptor; test: Binding affinity of compound towards Alpha-1A adrenergic receptor using membranes prepared from Rat-1 fibroblasts expressing human Alpha-1A adrenergic receptor
Method in brief: (§2)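 Radioligand binding was run on membranes from Rat-1 fibroblasts expressing human α1A, α1B or α1D adrenoceptor. Affinity is reported as pIC50 (±SEM), the mean of at least two experiments.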

[7] = target: T5, Alpha-1D adrenergic receptor; test: Binding affinity of compound towards human Alpha-1D adrenergic receptor expressed in rat-1 fibroblast membranes; format: cell membranes; method in brief: as §2
[8] = target: T1, Alpha-1B adrenergic receptor; test: Binding affinity of compound towards human Alpha-1B adrenergic receptor expressed in rat fibroblast membranes; format: cell membranes, Membrane; method in brief: as §2
[9] = target: T6, Alpha-1B adrenergic receptor (Homo sapiens) (UniProt P35368); test: Activation of human alpha-1B receptor expressed in rat-1 fibroblasts by calcium mobilization of Gq coupled PLC as percent phenylephrine (40 uM) response; format: functional; method in brief: as §1
T6 sequence (whole entry): T1 sequence (P35368 whole entry)

EC50 [1] | EC50 [2] | Max [3] | Max [4] | EC50 [5] | IC50 [6] | IC50 [7] | IC50 [8] | Max [9] | SMILES
> 100000 nM | 7.94 nM | 20% | 101% | 794 nM |  |  |  |  | c1ccc(-c2ccccc2NCC2=NCCN2)cc1
79.4 nM | 2 nM | 38% | 109% | 158 nM | 50.1 nM | 257 nM | 1290 nM | 111% | c1cncc(-c2ccccc2OCC2=NCCN2)c1
631 nM | 2.51 nM |  | 97% | > 100000 nM |  |  |  | 46% | c1ccc(-c2cnccn2)c(OCC2=NCCN2)c1
> 100000 nM | 12.6 nM |  | 104% | > 100000 nM |  |  |  |  | Cc1cnsc1-c1ccccc1OCC1=NCCN1
> 5010 nM | > 5010 nM |  |  | > 5010 nM |  |  |  |  | CCN(CC)C(=O)c1ccccc1OCC1=NCCN1
> 100000 nM | > 100000 nM |  |  | > 100000 nM |  |  |  |  | c1ccc(-c2ccncn2)c(OCC2=NCCN2)c1
15.8 nM | 0.251 nM | 120% | 98% | 12.6 nM |  |  |  | 103% | c1ccc(-c2ccsc2)c(OCC2=NCCN2)c1
> 100000 nM | 316 nM |  | 86% | > 100000 nM |  |  |  |  | CS(=O)(=O)Nc1ccc(F)c([C@@H](O)CN)c1 [NS-49]
20 nM | 2.51 nM | 113% | 102% | 31.6 nM |  |  |  | 100% | c1ccc(-c2nccs2)c(OCC2=NCCN2)c1
> 100000 nM | 158 nM |  | 75% | > 100000 nM |  |  |  |  | Cc1cc(-c2ccccc2OCC2=NCCN2)sn1
> 100000 nM | 39.8 nM |  | 107% | > 100000 nM |  |  |  |  | Cn1nccc1-c1ccccc1OCC1=NCCN1
5.01 nM | 0.501 nM | 126% | 104% | 5.01 nM |  |  |  | 111% | c1ccc(-c2ccoc2)c(OCC2=NCCN2)c1
1 nM | 1.26 nM | 111% | 99% | 6.31 nM | 32.4 nM | 53.7 nM | 269 nM | 104% | c1c[nH]c(-c2ccccc2OCC2=NCCN2)c1
> 100000 nM | 25.1 nM |  | 104% | > 100000 nM |  |  |  |  | Cc1csc(-c2ccccc2OCC2=NCCN2)n1
10 nM | 1.26 nM |  | 106% | > 100000 nM |  |  |  | 110% | c1coc(-c2ccccc2OCC2=NCCN2)c1
> 100000 nM | > 100000 nM |  |  | > 100000 nM | 1290 nM | 1410 nM | 2450 nM |  | Cc1ccnc(-c2ccccc2OCC2=NCCN2)c1
> 100000 nM | 25.1 nM |  | 97% | > 100000 nM |  |  |  |  | Cc1ccc(-c2ccccc2OCC2=NCCN2)s1
12.6 nM | 5.01 nM | 82% | 99% | 25.1 nM |  |  |  | 56% | c1ccc(-c2ccns2)c(OCC2=NCCN2)c1
> 100000 nM | 3.16 nM |  | 99% | > 100000 nM | 34.7 nM | 417 nM | 776 nM |  | Cc1ccoc1-c1ccccc1OCC1=NCCN1
> 100000 nM | 100 nM |  | 122% | > 100000 nM |  |  |  |  | c1ccc(-c2ncc[nH]2)c(OCC2=NCCN2)c1
> 100000 nM | 12.6 nM |  |  | > 100000 nM | 115 nM | 1120 nM | 2040 nM |  | c1ccc(-c2ccccc2OCC2=NCCN2)nc1
79.4 nM | 5.01 nM |  | 119% | > 100000 nM |  |  |  | 39% | c1ccc(-c2cc[nH]n2)c(OCC2=NCCN2)c1
> 100000 nM | > 100000 nM |  |  | > 100000 nM |  |  |  |  | c1ccc(-c2ccncc2)c(OCC2=NCCN2)c1
3.98 nM | 1 nM | 93% | 101% | 15.8 nM |  |  |  | 112% | c1csc(-c2ccccc2OCC2=NCCN2)c1
> 100000 nM | 126 nM |  | 80% | > 100000 nM |  |  |  |  | Cc1cccc(-c2ccccc2OCC2=NCCN2)n1
> 100000 nM | 1260 nM |  | 90% | > 100000 nM |  |  |  |  | c1cnc(-c2ccccc2OCC2=NCCN2)nc1
> 100000 nM | 3.16 nM |  |  | > 100000 nM | 27.5 nM | 324 nM | 741 nM |  | c1ccc(-c2ccccc2OCC2=NCCN2)cc1
